Source: publication PMC3799977 (Toxicology and applied pharmacology, 2012)

Experiments:
mouse RORγ = target: T1, mouse RORγ (Mus musculus, UniProt P51450); assay: CHO-K1 cell-based RORγ reporter gene assay; conditions: for ROR activity (RORγ): data not shown; for RIC20 (20% relative inhibitory concentration), RORγ assay: inverse agonistic activity, CHO-K1 cells, 24 hr
T1 sequence (P51450 1-516): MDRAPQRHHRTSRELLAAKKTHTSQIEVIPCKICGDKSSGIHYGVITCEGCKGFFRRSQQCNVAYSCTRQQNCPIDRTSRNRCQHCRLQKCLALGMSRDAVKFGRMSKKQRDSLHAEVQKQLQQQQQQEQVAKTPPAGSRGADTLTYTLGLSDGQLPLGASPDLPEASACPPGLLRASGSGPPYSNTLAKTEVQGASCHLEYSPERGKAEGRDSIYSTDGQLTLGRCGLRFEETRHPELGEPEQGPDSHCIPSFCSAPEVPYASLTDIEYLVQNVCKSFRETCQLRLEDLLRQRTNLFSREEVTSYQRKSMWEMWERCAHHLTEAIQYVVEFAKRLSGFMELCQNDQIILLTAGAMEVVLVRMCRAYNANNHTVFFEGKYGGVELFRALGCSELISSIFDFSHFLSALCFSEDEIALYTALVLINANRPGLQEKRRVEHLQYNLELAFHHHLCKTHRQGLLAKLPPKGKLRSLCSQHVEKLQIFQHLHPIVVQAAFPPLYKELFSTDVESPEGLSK

mouse RORα = target: T2, mouse RORα (Mus musculus, UniProt P51448); assay: CHO-K1 cell-based RORα reporter gene assay; conditions: for ROR activity (RORα): data not shown; for RORα inverse agonistic activity (in words): Fig. 2A; for RIC20 (20% relative inhibitory concentration), RORα assay: inverse agonistic activity, CHO-K1 cells, 24 hr
T2 sequence (P51448 1-467 isoform P51448-2): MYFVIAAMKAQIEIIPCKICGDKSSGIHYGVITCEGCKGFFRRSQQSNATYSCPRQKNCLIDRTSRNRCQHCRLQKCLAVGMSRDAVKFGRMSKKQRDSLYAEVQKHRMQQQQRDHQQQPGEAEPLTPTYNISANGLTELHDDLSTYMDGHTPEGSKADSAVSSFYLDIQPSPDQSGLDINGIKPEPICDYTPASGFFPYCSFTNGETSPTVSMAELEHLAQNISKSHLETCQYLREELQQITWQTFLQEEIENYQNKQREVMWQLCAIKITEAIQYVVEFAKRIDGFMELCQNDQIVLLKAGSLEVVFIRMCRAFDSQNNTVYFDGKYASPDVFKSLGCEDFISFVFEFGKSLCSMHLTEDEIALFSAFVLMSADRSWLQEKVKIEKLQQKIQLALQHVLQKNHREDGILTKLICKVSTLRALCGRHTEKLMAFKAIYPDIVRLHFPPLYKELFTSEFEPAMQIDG

[1] = system: IL-17A mRNA expression in mouse T lymphoma EL4 cells; assay: IL-17A mRNA expression in EL4 cells; type: cell-based; conditions: 6 h; for IL-17 gene expression, dose dependence: PMA/ionomycin-stimulated EL4 cells, 1, 3, 10 or 30 μM; for IL-17 mRNA expression, real-time PCR: highest dose 30 μM
How it was run: (§1)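 EL4 cells were plated at 2 × 10^6 cells/ml in RPMI-1640 with 10% FBS. Next day they were stimulated with PMA (5 ng/ml) plus ionomycin (1 μM) and given vehicle or 1, 3, 10 or 30 μM test compound at 37°C for 6 h. TRIzol RNA was reverse-transcribed and TaqMan real-time PCR run, normalized to β-actin. Results were expressed relative to stimulated vehicle (=1), mean ± SD, three experiments.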

[2] = system: IL-17A mRNA expression in EL4/shNC cells; assay: IL-17A mRNA expression in control shRNA EL4/shNC cells; type: cell-based, mouse; conditions: 10 μM, PMA/ionomycin
CHO-K1 cells = assay: Cytotoxicity check by β-galactosidase activity in the reporter gene assays; type: cell-based, Chinese hamster; conditions: highest dose (30 μM)
[3] = system: IL-17A mRNA expression in EL4/shRorac cells; assay: IL-17A mRNA expression in RORα/γ-knockdown EL4/shRorac cells; type: cell-based, mouse; conditions: 10 μM, PMA/ionomycin, RORα/γ double knockdown
How it was run: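 EL4/shRorac, a stable RORα/RORγ double-knockdown clone, was made by electroporating a GFP/Neo U6 vector carrying Rora and Rorc shRNAs, then selecting in G418. EL4/shNC (nonsilencing shRNA) served as control. Cells received 10 μM test compound with or without PMA/ionomycin. IL-17 mRNA was measured by real-time RT-PCR, normalized to β-actin, and expressed relative to stimulated vehicle-treated EL4/shNC (=1). Mean ± SD, three experiments.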

RORα = conditions: read-out: Ki, binding to RORα; ref Kumar et al. (2010); cited from earlier work
[4] = system: RORα mRNA expression in EL4 cells; assay: RORα mRNA expression in PMA/ionomycin-stimulated EL4 cells; type: cell-based, mouse; conditions: 6 h
How it was run: as §1

[5] = system: RORγ mRNA expression in EL4 cells; assay: RORγ mRNA expression in PMA/ionomycin-stimulated EL4 cells; type: cell-based, mouse; conditions: 6 h
[6] = PMA/ionomycin-stimulated EL4 cells, 10 μM
[7] = PMA/ionomycin-stimulated EL4 cells

SMILES	ROR activity (RORγ) (mouse RORγ)	ROR activity (RORα) (mouse RORα)	RIC20 (20% relative inhibitory concentration), RORγ assay (mouse RORγ) [µM]	RORα inverse agonistic activity (in words) (mouse RORα)	RIC20 (20% relative inhibitory concentration), RORα assay (mouse RORα) [µM]	IL-17A mRNA expression, real-time PCR [1, 6]	IL-17 gene expression, dose dependence [1]	further results
CC(C)(C)C(=O)C(Oc1ccc(Cl)cc1)n1cncn1 (stereo not drawn) [triadimefon]	inactive	inactive						
CCCCC(O)(Cn1cncn1)c1ccc(Cl)cc1Cl (stereo not drawn) [Hexaconazole]			3.2	weak RORα inverse agonists	21	significantly inhibited	inhibit IL-17 gene expression in a dose-dependent manner	
CCCN(CCOc1c(Cl)cc(Cl)cc1Cl)C(=O)n1ccnc1 [prochloraz]	inactive	inactive						
FC(F)C(F)(F)OCC(Cn1cncn1)c1ccc(Cl)cc1Cl (stereo not drawn) [Tetraconazole]			15	did not show almost any inverse agonistic activity	> 30		inhibit IL-17 gene expression in a dose-dependent manner	IL-17 mRNA expression, real-time PCR [1, 7]: significantly suppressed IL-17 mRNAs
CC(C)(C)C(O)C(Oc1ccc(-c2ccccc2)cc1)n1cncn1 (stereo not drawn) [bitertanol]	inactive	inactive						
Clc1ccc(CSC(Cn2cncn2)=Nc2ccc(Cl)cc2Cl)cc1 [Imibenconazole]			3.3	weak RORα inverse agonists	10	strongly suppressed IL-17A mRNA expression	inhibit IL-17 gene expression in a dose-dependent manner	IL-17A mRNA expression in EL4/shNC cells [2]: showed inhibitory effects on IL-17A mRNA expression; cytotoxic effects based on β-galactosidase activity (CHO-K1 cells): except for the highest dose (30 μM); IL-17 mRNA expression in EL4/shRorac cells [3]: also suppressed IL-17 mRNA expression
CCCOC/C(=N\c1ccc(Cl)cc1C(F)(F)F)n1ccnc1 [Triflumizole]				weak RORα inverse agonists		significantly inhibited	inhibit IL-17 gene expression in a dose-dependent manner	
C=CCOC(Cn1ccnc1)c1ccc(Cl)cc1Cl (stereo not drawn) [Imazalil]			29	did not show almost any inverse agonistic activity	> 30		inhibit IL-17 gene expression in a dose-dependent manner	IL-17 mRNA expression, real-time PCR [1, 7]: significantly suppressed IL-17 mRNAs
CCCC1COC(Cn2cncn2)(c2ccc(Cl)cc2Cl)O1 (stereo not drawn) [propiconazole]	inactive	inactive						
O=S(=O)(c1ccccc1)N(CC(F)(F)F)c1ccc(C(O)(C(F)(F)F)C(F)(F)F)cc1 [T0901317, N-(2,2,2-trifluoroethyl)-N-[4-(2,2,2-trifluoro-1-hydroxy-1-trifluoromethyl-ethyl)-phenyl]-benzene sulfonamide, reference compound]				weak RORα inverse agonists				IL-17A mRNA expression in EL4/shNC cells [2]: showed inhibitory effects on IL-17A mRNA expression; cytotoxic effects based on β-galactosidase activity (CHO-K1 cells): except for the highest dose (30 μM); IL-17 mRNA expression in EL4/shRorac cells [3]: also suppressed IL-17 mRNA expression; RORα agonistic activity (mouse RORα; CHO cell-based reporter gene assay): didn’t show any RORα/γ agonistic activity; Ki (RORα): […]; RORα mRNA expression [4]: did not affect; RORγ mRNA expression [5]: did not affect; IL-17A mRNA expression, qualitative RT-PCR ([1]; PMA/ionomycin-stimulated EL4 cells, 0.1, 1, 10 μM, Fig. 4A): inhibited IL-17A mRNA expression in a dose-dependent manner; IL-17A mRNA expression, real-time PCR ([1]; PMA/ionomycin-stimulated EL4 cells, 0.1, 1, and 10 μM): significantly inhibited IL-17A mRNA expression; IL-17A gene expression in non-stimulated EL4 cells ([1]; no PMA/ionomycin stimulation, qualitative RT-PCR): neither T0901317 nor the vehicle induced the expression of IL-17A gene
